Reference: ChEMBL document CHEMBL2203218, “Evaluation of [(11)C]N-Methyl Lansoprazole as a Radiopharmaceutical for PET Imaging of Tau Neurofibrillary Tangles” (ACS Med Chem Lett, 2012)
pKd, pKi: −log10 of the molar value. Each block holds one compound with its values, some of them ahead of it.

How the values were obtained:
[1] = target: Microtubule-associated protein tau (Homo sapiens, UniProt P10636); assay: Binding affinity to heparin induced human Tau 441 at 50 pM to 500 nM after 30 mins
Cortex = assay: Drug uptake in human Tau expressing Sprague-Dawley rat cortex at 1 to 10 mCi by autoradiography analysis relative to wild type Sprague-Dawley rat brain; assay type: ADME, tissue-based; settings: in vivo
Brain [2] = assay: Drug uptake in rhesus monkey brain at 5.4 mCi, iv after 3 mins by MicroPET analysis; assay type: ADME, organism-based, Macaca mulatta; settings: in vivo, 0.05 h
[3] = Drug uptake in human globus pallidus using bielschowsky staining by autoradiography analysis; assay type: ADME, tissue-based
In short: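 PSP patient brain blocks were cut into 20 μm cryostat sections on slides and incubated with tracer for 10 min. Slides were washed, dried and exposed to film for 5 min. The same slides were then stained by modified Bielschowsky staining to locate tau NFTs for colocalization.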

Kidney = assay: Biodistribution in iv dosed Sprague-Dawley rat kidney after 5 to 60 mins by gamma counting; assay type: ADME, organism-based; settings: in vivo
In short: (§1)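 Tracer reconstituted in ethanolic saline and injected via tail vein into anesthetized Sprague-Dawley rats (three per time point). Rats were allowed to wake, then reanesthetized and sacrificed at 5, 30 and 60 min postinjection for tissue distribution.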

Brain [4] = assay: Drug uptake in human Tau expressing Sprague-Dawley rat brain at 1 to 10 mCi by autoradiography analysis; assay type: ADME, tissue-based; settings: in vivo
Liver = assay: Biodistribution in iv dosed Sprague-Dawley rat liver after 5 to 60 mins by gamma counting; assay type: ADME, organism-based; settings: in vivo; in short: as §1
[5] = Octanol-water partition coefficient, log P of the compound; assay type: physicochemical
Brain [6] = assay: Drug uptake in rhesus monkey brain at 5.4 mCi, iv at 3 mins by MicroPET analysis; assay type: ADME, organism-based, Macaca mulatta; settings: in vivo, 0.05 h
Hippocampus = assay: Drug uptake in human Tau expressing Sprague-Dawley rat hippocampus at 1 to 10 mCi by autoradiography analysis relative to wild type Sprague-Dawley rat brain; assay type: ADME, tissue-based; settings: in vivo
Brain [7] = assay: Biodistribution in iv dosed Sprague-Dawley rat brain after 5 to 60 mins by gamma counting; assay type: ADME, organism-based; settings: in vivo; in short: as §1
Rattus norvegicus = assay: Metabolic stability in anesthetized iv dosed Sprague-Dawley rat […] and HPLC analysis; assay type: ADME, organism-based; settings: in vivo, in the assay text read “5 to 30 mins” for “5 to 60 mins”
In short: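 Sprague-Dawley rats, anesthetized, received tracer via tail vein (three per time point). They were allowed to wake, then reanesthetized and sacrificed at 5, 15 and 30 min. Blood collected at each time was centrifuged, and the plasma was analyzed by HPLC and radio-TLC for parent and radioactive metabolites.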

Brain [8] = assay: Drug uptake in Sprague-Dawley rat brain at 0.95 mCi, iv after 60 mins by MicroPET analysis; assay type: ADME, organism-based; settings: in vivo, 1 h
Brain [9] = assay: Drug uptake in wild type Sprague-Dawley rat brain at 1 to 10 mCi by autoradiography analysis; assay type: ADME, tissue-based; settings: in vivo

Microtubule-associated protein tau, sequence (P10636 whole entry): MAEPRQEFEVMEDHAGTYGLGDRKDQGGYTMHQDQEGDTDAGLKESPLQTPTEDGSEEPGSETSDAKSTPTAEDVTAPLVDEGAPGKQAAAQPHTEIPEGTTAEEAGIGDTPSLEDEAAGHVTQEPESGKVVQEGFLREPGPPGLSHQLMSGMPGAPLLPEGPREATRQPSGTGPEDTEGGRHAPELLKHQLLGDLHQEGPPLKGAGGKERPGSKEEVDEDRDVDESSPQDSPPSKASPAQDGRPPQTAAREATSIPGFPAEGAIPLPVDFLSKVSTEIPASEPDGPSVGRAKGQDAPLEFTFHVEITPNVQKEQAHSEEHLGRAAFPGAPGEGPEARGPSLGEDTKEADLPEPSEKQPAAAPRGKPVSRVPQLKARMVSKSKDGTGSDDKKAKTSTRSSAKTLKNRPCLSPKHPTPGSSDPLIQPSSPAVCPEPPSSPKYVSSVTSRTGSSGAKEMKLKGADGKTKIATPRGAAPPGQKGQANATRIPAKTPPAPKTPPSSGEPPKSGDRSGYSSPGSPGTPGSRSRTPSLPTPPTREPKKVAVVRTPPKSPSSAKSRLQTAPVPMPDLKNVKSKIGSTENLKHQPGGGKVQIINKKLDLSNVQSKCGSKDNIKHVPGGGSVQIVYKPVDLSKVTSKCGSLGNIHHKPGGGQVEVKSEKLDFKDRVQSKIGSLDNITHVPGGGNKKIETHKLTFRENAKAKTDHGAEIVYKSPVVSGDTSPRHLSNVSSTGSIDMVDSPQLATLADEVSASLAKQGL

- Bmax ([1]; tested as the 11C-labelled form): 0.214 fmol/µg
Compound: Cc1c(OCC(F)(F)F)ccnc1C[S+]([O-])c1nc2ccccc2n1C (stereo unspecified)

Compound: Cc1c(OCC(F)(F)F)ccnc1C[S+]([O-])c1nc2ccccc2[nH]1 (stereo unspecified) [LANSOPRAZOLE]
- pKi [1]: 8.60

- Drug uptake (Cortex): 12%
- Drug uptake (Brain [2]): 500 nCi/cc
- Drug uptake [3]: Active
- Drug uptake (Kidney): Active
- Drug uptake (Brain [4]): Active
- Drug uptake (Liver): Active
- logP [5]: 2.18
- Drug uptake (Brain [6]): 1600 nCi/cc
- Drug uptake (Hippocampus): 4%
- Drug uptake (Brain [7]): Not Active
- Stability (Rattus norvegicus): Unstable
- pKd [1]: 9.15
- Drug uptake (Brain [8]): Not Active
- Drug uptake (Brain [9]): Active
Compound: Cc1c(OCC(F)(F)F)ccnc1C[S+]([O-])c1nc2ccccc2n1[11CH3] (stereo unspecified)
